Screens deposited in PubChem by Johns Hopkins Ion Channel Center.
hERG rescue = compounds protecting human hERG from proarrhythmic drug block. CHO-hERG, FluxOR thallium flux, dofetilide IC70 present. activation (rescue from dofetilide block), less the hit threshold, % at 10 µM. hit rate 0.51% among 310,000. AID 1511;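 active means activation above the mean of controls blocked by dofetilide plus 5 SD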;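 further: thallium influx through hERG after potassium depolarization seen as dye fluorescence rise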
KCNQ1 inh = inhibitors of human KCNQ1 potassium channel | P51787 | CHO-K1 KCNQ1, FluxOR thallium flux fluorescence; stronger effect = higher value | B-score at 10 µM | hit rate 1.3% among 310,000 | AID 2642;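 active means compounds whose thallium flux B-score, printed positive for inhibition, exceeds three library SD while starting fluorescence stays within three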;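 further: channel opened by potassium depolarization with thallium stimulus after 20 min compound exposure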
KCNK3 block = human KCNK3 channel inhibition, primary screen | hit rate 0.84% among 340,000 | B-score at 10 µM | CHO-KCNK3 thallium flux, FluxOR fluorescence; stronger effect = lower value | AID 602410;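 active means B-score under library mean minus 4 SD, starting fluorescence ratio at most library mean plus 5 SD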;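 further: more negative B-score means stronger inhibition of thallium flux through KCNK3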
Target sequence (O14649 whole entry, looked up): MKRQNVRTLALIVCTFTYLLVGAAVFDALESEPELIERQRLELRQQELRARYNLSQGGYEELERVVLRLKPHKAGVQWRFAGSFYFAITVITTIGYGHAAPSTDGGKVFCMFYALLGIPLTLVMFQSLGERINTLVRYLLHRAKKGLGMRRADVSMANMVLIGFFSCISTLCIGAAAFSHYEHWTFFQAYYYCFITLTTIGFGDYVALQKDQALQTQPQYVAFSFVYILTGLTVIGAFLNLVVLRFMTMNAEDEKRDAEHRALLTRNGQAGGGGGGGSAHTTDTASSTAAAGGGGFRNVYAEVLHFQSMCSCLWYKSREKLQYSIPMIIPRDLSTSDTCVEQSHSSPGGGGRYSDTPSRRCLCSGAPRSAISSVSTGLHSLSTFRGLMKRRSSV
KCNQ1 pot = potentiates or activates the human KCNQ1 potassium channel; CHO-K1 KCNQ1, thallium flux FluxOR fluorescence; stronger effect = higher value; B-score at 10 µM; hit rate 0.35% among 310,000;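 active means fluorescence ratio B-score, a plate-corrected score, at least three library SD, with initial intensity B-score within 5 SD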
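Material: CHO-K1 cells stably expressing KCNQ1. Medium: assay buffer for compound exposure, DMSO matched across wells. Reagent: K+/Tl+ depolarizing stimulus. Compound dosing: single-concentration screen. Times: 37 °C overnight plating, 90-min dark dye load, 20-min compound pretreatment. Technique: FluxOR Tl+ flux fluorescence.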
KCNK9 block = blocks the human KCNK9 two-pore domain potassium channel; B-score at 10 µM; HEK293 KCNK9, FluxOR thallium flux fluorescence; stronger effect = lower value; hit rate 1.2% among 310,000; Q9NPC2; AID 488922;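 active means ratio B-score over 3 SD below the library mean, with starting fluorescence within 5 SD of its mean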;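 further: negative B-score means less thallium flux so channel inhibition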
KCNK9 block conf = human KCNK9 inhibitor confirmation. HEK293 KCNK9 cells, FluxOR thallium flux fluorescence. shares compounds with KCNK9 block. AID 492992. hit rate 43% among 4,900. inhibition, % at 10 µM;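 active means thallium signal inhibited by more than 5 SD of the compound-free buffer control wells, on both duplicate plates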
Kir21 sel = selectivity of KCNK9 modulators against mouse Kir2.1; inhibition, % at 10 µM; AID 492993; shares compounds with KCNK9 block; hit rate 4% among 4,900; Kir2.1 cells, FluxOR thallium flux fluorescence;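 active means thallium signal drop more than 5 SD beyond the mean of the no-compound control wells, seen in both duplicate plates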;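 further: signal is fluorescence rise after thallium addition divided by baseline fluorescence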
KCNK9 uninduced = second check of KCNK9 modulator effects in non-induced HEK293 cells. AID 492997. hit rate 40% among 4,900. FluxOR thallium flux. shares compounds with KCNK9 block. inhibition, % at 10 µM;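 active means thallium signal drop beyond 5 SD of the untreated control mean, on both duplicate plates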
Numbers stand for hits; - = inactive; . = not tested or not shown. Hits are enriched below; roughly 3.1% of the tested compounds scored in any of these assays.

SMILES | hERG rescue | KCNQ1 inh | KCNK3 block | KCNQ1 pot | KCNK9 block | KCNK9 block conf | Kir21 sel | KCNK9 uninduced
CCCCNC(=O)c1ccc(CS(=O)(=O)c2ccc(C)cc2)o1 | - | - | - | - | - | . | . | .
COc1ccc2oc(C(=O)Nc3ccc(N4CCOCC4)cc3)c(C)c2c1 | - | - | - | - | - | . | . | .
COc1cc(CNc2ccc3[nH]c(=O)[nH]c3c2)cc(Br)c1OCc1ccccc1F | - | - | - | - | - | . | . | .
Cc1ccc(-c2csc3ncn(CC#N)c(=O)c23)cc1 | - | - | - | - | - | . | . | .
CCCCCCCCCCCCCCCC(=O)Nc1ccn(C2OC(CO)C(O)C2O)c(=O)n1 (stereo not given) | . | . | - | . | . | . | . | .
COc1ccc(C(=O)NCCc2c[nH]c3ccccc23)cc1[N+](=O)[O-] | - | - | - | - | - | . | . | .
COc1ccc(NC(=O)COc2ccccc2F)cc1S(=O)(=O)N1CCCCC1 | - | - | - | - | -9.6 | - | - | -
Cc1ccc(NC2CCCN(C(=O)c3cn(C)c4ccccc34)C2)cc1C (stereo not given) | - | - | - | - | - | - | - | -
CCC1=NN(C(=O)c2ccc(C)cc2)C(O)(c2ccc(Br)cc2)C1 (stereo not given) | - | - | - | - | - | . | . | .
COc1ccc(-c2csc(NC(C)c3nc4cc(Cl)c(Cl)cc4n3CCOCCO)n2)cc1 (stereo not given) | - | - | - | - | -8.6 | 32% | - | 40%
COc1ccc(OC)c(C=Nc2ccccc2-c2nc3ccccc3[nH]2)c1 | - | - | - | - | -8.4 | 39% | - | 28%
C#Cc1ccc([C@H]2C=C(C(=O)N3CCN(Cc4ccccc4)CC3)O[C@@H](OCc3ccc(CO)cc3)C2)cc1 | - | - | - | - | - | - | - | -
CCOC(=O)/C(=C/c1ccc(OC(=O)c2ccncc2)cc1)C(C)=O | - | - | - | - | - | . | . | .
N#C/C(=C/c1ccc(N2CCOCC2)o1)c1nc2ccccc2[nH]1 | . | . | - | . | . | . | . | .
C#CCn1c(S(=O)(=O)Cc2ccc(OC)cc2)nc(-c2ccccc2)c1-c1ccccc1 | - | - | -9.4 | - | -18 | 62% | - | 26%
CCN1CCN(CCC(=O)Nc2cccc(C)c2)CC1 | - | - | - | - | - | . | . | .
O=C(Nc1cccc(S(=O)(=O)N2CCCCCC2)c1)C1CCN(C(=O)c2ccc(Cl)cc2)CC1 | - | - | - | - | - | - | - | -
CCCCC(CC)C(=O)Nc1ccc(S(=O)(=O)N2CCCC2)cc1 (stereo not given) | - | - | - | - | - | . | . | .
Cc1ccc(-c2cn(-c3ccccc3)c3[n+]2CCCS3)cc1 | - | - | - | - | - | . | . | .
O=C(N/N=C/c1cc([N+](=O)[O-])cc(Br)c1O)C12CC3CCC(CC(C3)C1)C2 | - | - | - | 25 | - | - | - | -
O=C(/C=C/c1ccc(-c2ccccc2[N+](=O)[O-])o1)c1ccco1 | - | - | - | - | -12 | 56% | - | 25%
Cc1ccc(-c2noc(CSc3nnc(Cc4ccccc4)n3-c3ccc(Cl)cc3)n2)cc1 | - | - | - | - | - | - | - | 31%
CCCn1c(=O)c(C(=O)Nc2cccc(C)n2)c(O)c2ccccc21 | - | - | - | - | -10 | - | - | 29%
CCCOC(=O)Cn1cnc2scc(-c3ccc(OC)cc3)c2c1=O | - | - | - | - | - | - | - | -
O=C(C1CC(=O)N(c2ccc3c(c2)OCCO3)C1)N1CCN(S(=O)(=O)c2cccc(F)c2)CC1 (stereo not given) | . | . | - | . | . | . | . | .
SMILES | hERG rescue | KCNQ1 inh | KCNK3 block | KCNQ1 pot | KCNK9 block | KCNK9 block conf | Kir21 sel | KCNK9 uninduced
CCOC(=O)C1=C(COC(=O)[C@H](C)NS(=O)(=O)c2ccc(NC(C)=O)cc2)NC(=O)NC1C (stereo not given in full) | . | . | - | . | . | . | . | .
Oc1ccc(/C=N/Nc2cc(N3CCCC3)nc(N3CCCC3)n2)cc1 | - | - | - | - | - | . | . | .
COc1ccc(-c2ccc(SCC(=O)c3ccccc3)nn2)cc1OC | - | - | - | - | -11 | 60% | - | -
COc1ccccc1C(=O)N/N=C/C(C)=C/c1ccccc1 | - | - | - | - | -10 | 48% | - | 30%
N=C1/C(=C\c2ccc(-c3ccc(C(=O)O)cc3)o2)C(=O)N=C2SC=C(c3ccccc3)N12 | - | - | - | - | - | . | . | .
COc1ccccc1C1=NC(c2ccc(F)cc2)N=C1C (stereo not given) | - | - | - | - | - | - | - | -
O=C(Nc1cccc(S(=O)(=O)N2CCCCCC2)c1)C1CCN(C(=O)c2ccc(F)cc2)CC1 | - | - | - | - | - | - | - | -
COCCn1c(SCC(=O)N(C)C2CCS(=O)(=O)C2)nc2ccccc2c1=O (stereo not given) | - | - | - | - | - | . | . | .
O=C(NNC(=S)Nc1ccc(Br)cc1)c1ccccc1Br | - | - | - | - | - | - | - | -
Cc1cc2cc(CCNC(=O)C3c4ccccc4Oc4ccccc43)c(=O)[nH]c2cc1C | - | - | . | - | - | . | . | .
Nc1nc2c(ncn2CCC(CO)CO)c(=O)[nH]1 | - | - | . | - | - | . | . | .
O=C(CC12CC3CC(CC(C3)C1)C2)NCC(=O)OCc1cc(=O)oc2ccc3ccccc3c12 | - | - | - | - | -15 | 62% | - | -
O=C(O)c1cc2ccccc2cc1Nc1ccccc1 | - | - | - | - | - | . | . | .
COc1cc(C(=O)Oc2cccc(/C=N/NC(=O)c3cccnc3)c2)cc(OC)c1OC | - | - | - | - | - | . | . | .
CCc1noc(C)c1C(=O)N(CC)CC(=O)Nc1cc(Cl)ccc1C | . | . | - | . | . | . | . | .
CC(=O)N/C(=C\c1ccccc1)C(=O)OCC(=O)Nc1cc(S(=O)(=O)N(C)C)ccc1C | - | - | - | - | - | . | . | .
CCOC(=O)c1sc(-c2ccccc2)cc1NC(=O)Nc1ccccc1 | - | - | - | - | - | - | - | -
O=c1c2c3c(sc2n(CCN2CCCCC2)c(=O)n1Cc1ccco1)CCCCC3 | - | - | - | - | - | - | - | -
COc1cc(C(=O)NCc2ccccc2Cl)ccc1OCC(=O)N1CCOCC1 | . | . | - | . | . | . | . | .
Cc1ccc(CC2C(=O)N(c3cc(C)ccc3C)C(=O)C2C)cc1 (stereo not given) | - | - | - | - | - | . | . | .
Fc1ccccc1N1CCN(C2CCCN(Cc3ccccc3C(F)(F)F)C2)CC1 (stereo not given) | - | - | - | - | - | - | - | -
COc1ccc(/C=C/C(=O)Oc2ccc(C)c(C)c2)cc1OC | - | - | - | - | - | - | - | -
COc1ccc(C(=O)NC2CCN(S(=O)(=O)c3ccccc3)CC2)cc1 | - | - | - | - | - | . | . | .
